Assay outcomes (PubChem)
Only some compounds are listed: those with a hit (about 2% of all), similar ones and a draw of the others.
TPT1 inh = inhibitors of Candida albicans tRNA 2'-phosphotransferase TPT1. recombinant caTPT1, FP RNA substrate dephosphorylation. inhibition, % at 5 µM. hit rate 0.81% among 300,000. AID 1962;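 active = inhibition above the mean of all tested compounds plus 3 SD, set per screening campaign, cut at about 24% in these data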;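 also: plate controls were DMSO alone for no effect and ferristatin control at 100 nM for full effect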
CSN inh = CSN deneddylation inhibition. AID 651999. inhibition, % at 12.5 µM. hit rate 0.38% among 360,000. Q92905. Purified CSN, SCF-Nedd8-OG deneddylation, fluorescence polarization;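 active = pattern-corrected inhibition above about 35%, with an unprinted fluorescence ratio check between 0.5 and 1.5, limit read from the data, passing the limit was not always enough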;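 also: 0% = enzyme with substrate and 100% = substrate without enzyme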
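Assay system: HEK293T-derived human Csn5 enzyme; quantity: 0.24 nM enzyme; medium: Tris/NaCl/DTT buffer, pH 7.5; also added: substrate SCFSkp2-Nedd8OG, 10 nM; doses: 12.5 µM compound; schedule: 90 min reaction at room temperature; signal: FP; read-out: % inhibition of substrate cleavage by Csn5; benchmarks: substrate-only high control, full reaction low control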
ATG4B inh = inhibitors of human ATG4B cysteine protease. ATG4B cleavage of LC3-PLA2, NBD-HPC fluorescence, 1 h. hit rate 0.51% among 340,000. AID 504462. inhibition, % at 8.33 µM; in the data active = inhibition above about 40%
Rpn11 inh = Rpn11 (human) deubiquitinase inhibition; inhibition, % at 20 µM; O00487; human 26S proteasome, Ub4-pepOG fluorescence polarization; 20S core pre-blocked with epoxomicin; hit rate 0.59% among 360,000; AID 588493;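 active = inhibition at 20 µM, scaled to each plate's controls, above about 33%, limit read from the data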
Target sequence (O00487 whole entry, looked up): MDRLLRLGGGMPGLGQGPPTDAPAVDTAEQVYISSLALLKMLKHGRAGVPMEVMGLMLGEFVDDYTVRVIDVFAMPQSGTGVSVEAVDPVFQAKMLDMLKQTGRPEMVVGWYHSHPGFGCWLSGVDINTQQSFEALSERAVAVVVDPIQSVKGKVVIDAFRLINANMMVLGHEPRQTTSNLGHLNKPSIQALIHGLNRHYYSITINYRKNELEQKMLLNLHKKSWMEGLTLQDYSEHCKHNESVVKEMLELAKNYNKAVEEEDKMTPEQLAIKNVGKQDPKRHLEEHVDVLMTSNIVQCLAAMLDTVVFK
SENP1 FRET inh = inhibitors of human SENP1 SUMO protease catalytic domain; hit rate 0.21% among 360,000; Q9P0U3; recombinant SENP1 catalytic domain, CyPet-SUMO1-YPet FRET cleavage; inhibition, % at 10 µM;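 active = inhibition at least 30% at 10 µM, raw YFP signal under a set limit, fluorescence ratio 0.5 to 1.5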;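 also: 0% = enzyme with DMSO and 100% = no enzyme wells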
Target sequence (Q9P0U3 419-644 limits assumed): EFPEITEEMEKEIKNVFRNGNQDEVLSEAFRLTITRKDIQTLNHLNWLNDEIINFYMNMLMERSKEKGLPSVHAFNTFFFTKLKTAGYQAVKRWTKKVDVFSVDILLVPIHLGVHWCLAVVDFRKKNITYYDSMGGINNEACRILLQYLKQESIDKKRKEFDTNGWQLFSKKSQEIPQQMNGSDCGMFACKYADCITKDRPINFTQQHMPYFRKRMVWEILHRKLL
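Test system: hSENP1 catalytic domain, recombinant; Amount: 20 pM final SENP1 enzyme; Medium: Tris pH 8 buffer plus EDTA, NaCl, BME, BSA, NP40, catalase; Schedule: 50 min enzyme reaction, room temperature, light-protected; Technique: FRET fluorescence in CFP and YFP emission channels; Controls: no-enzyme wells low, DMSO-plus-enzyme wells high control.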
HNF4A DNA FP = change in binding of human HNF4 alpha to DNA | P41235 | HNF4a-FITC DNA binding, fluorescence polarization, 1 h | activity change, % at 10 µM | hit rate 0.3% among 360,000 | AID 1224865; in the data active = activity change above about 30%, passing the limit was not always enough
caTPT1 confirm = confirmation of Candida albicans TPT1 inhibitors; shares compounds with TPT1 inh; recombinant caTPT1, fluorescence polarization, RNase T1 coupled; inhibition, % at 5 µM; hit rate 74% among 2,400; AID 2149;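 active = inhibition above the primary screen limit, the mean inhibition of all tested compounds plus 3 SD, cut at about 25% in these data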
RNase T1 inh = blocks Aspergillus oryzae RNase T1, a TPT1 counter-screen | shares compounds with TPT1 inh | RNase T1 cleavage, fluorescence polarization, 1536-well | inhibition, % at 5 µM | hit rate 83% among 2,400;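 active = inhibition above the solvent-only control well mean plus 3 SD, limit set per screening run, cut at about 23% in these data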;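 also: plate controls were DMSO wells with enzyme for no effect and wells without RNase T1 for full effect; inhibitors block cleavage so intact labeled substrate keeps polarization high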
Target sequence (P00651 whole entry, looked up): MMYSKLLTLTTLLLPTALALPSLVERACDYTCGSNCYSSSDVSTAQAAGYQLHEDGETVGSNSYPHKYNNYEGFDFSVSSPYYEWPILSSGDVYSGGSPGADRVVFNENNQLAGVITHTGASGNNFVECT
Starred values were filed as active, the others as inactive; nt = no result shown; + = active, no number.

SMILES | TPT1 inh | CSN inh | ATG4B inh | Rpn11 inh | SENP1 FRET inh | HNF4A DNA FP | caTPT1 confirm | RNase T1 inh
COc1cccc(C(=O)NC(=O)Nc2cc(C)on2)c1 | 27* | -5 | -3 | 2 | 2 | 0 | 12 | 17
COc1cc(N2N=C(c3ccccc3)CC2c2ccccc2)c(C=O)cc1C=O (stereo not given) | -6 | -2 | 0 | 2 | -42 | -4 | nt | nt
COc1ccc(/C=N/NC(=O)c2cc(-c3ccccc3)nc3ccccc23)c(C(=O)O)c1OC | -1 | 3 | -4 | 5 | 2 | -2 | nt | nt
CSC1=NSC2=NC(=O)/C(=C\c3cccs3)C(=N)N12 | 2 | 2 | -7 | -6 | -4 | -2 | nt | nt
COCC#Cc1cnc2c(c1)C(=O)N([C@H](C)CO)C[C@H](C)[C@@H](CN(C)S(=O)(=O)c1ccccc1)O2 | nt | 0 | nt | -6 | 0 | 2 | nt | nt
CCn1c(SCC(=O)Nc2ccc(OC)cc2)nc2c(c1=O)SCC2 | -2 | -1 | 4 | 3 | -1 | 2 | nt | nt
NC1=NC(=Nc2cccc(S(N)(=O)=O)c2)c2ccccc21 | -2 | 3 | -8 | 5 | 4 | -1 | nt | nt
Cc1cc(/C=C2/SC(=O)NC2=O)c(C)n1-c1ccc(N2CCOCC2)cc1 | -5 | -6 | -7 | -5 | -4 | 0 | nt | nt
COC(=O)C(C)n1nnc2sc(-c3ccccc3)cc2c1=O (stereo not given) | 26* | 0 | 4 | 5 | -102 | 2 | 27* | 33*
N=C1S/C(=C\c2ccc(-c3cccc(Cl)c3)o2)C(=O)N1c1nccs1 | 29* | 3 | 12 | 6 | -30 | -18 | 32* | 35*
CC(C)COC(=O)N1CCCCC1c1cc(C(=O)NCc2ccccc2)no1 (stereo not given) | nt | 3 | nt | -5 | -2 | 6 | nt | nt
CCCN(CCC)c1ccc(/C=C/c2ccc3cc(OCC)ccc3n2)cc1 | 57* | 34 | 4 | nt | -22 | 88 | 93* | 97*
CCC1(CC)Nc2ccccc2C(=O)N1c1ccc(OC)cc1 | 3 | -3 | -2 | 1 | -49 | 8 | nt | nt
O=c1cc(O)c2sc(Nc3ccc(F)cc3)nc2[nH]1 | 35* | 3 | 0 | 35 | -24 | 5 | 20 | 29*
CCn1cc(/C=C(\NC(=O)c2ccccc2F)C(=O)NCCN2CCOCC2)c2ccccc21 | 4 | 4 | -8 | 10 | -28 | 4 | nt | nt
CN1CCc2c(sc3c2C(=O)NC(c2cccs2)N3)C1 (stereo not given) | 34* | 4 | -7 | 6 | -30 | 1 | 23 | 35*
O=C(NN1C(=O)/C(=C/c2ccc(O)cc2)SC1=S)c1cccc(O)c1 | 71* | 129 | 4 | nt | 70 | 107* | 67* | 72*
CCOc1ccc(NC(c2ccccc2)P(=O)(OC)OC)cc1 (stereo not given) | 1 | -4 | -6 | 7 | 0 | -1 | nt | nt
Cc1ccc(S(=O)(=O)N2CCN(C(=O)CSc3ccccn3)CC2)c(C)c1 | -3 | -1 | -13 | -5 | -26 | 1 | nt | nt
CCCC(CCC)C(=O)Nc1cccc(-c2cn3c(n2)SCC3)c1 | 1 | -4 | -6 | -9 | -1 | 38* | nt | nt
Cc1ccc(-c2nnc(Cc3ccc([N+](=O)[O-])cc3)o2)cc1 | 5 | 1 | -4 | 6 | -15 | -2 | nt | nt
N#CC1=C(N)OC2=C(CC/C2=C\c2ccccc2)C1c1ccccc1 (stereo not given) | 83* | 35 | -3 | nt | -23 | 20 | 85* | 88*
Cc1nc(SCC(=O)N(C)C2CCS(=O)(=O)C2)c(C#N)c(C)c1C (stereo not given) | nt | 5 | 1 | -6 | -2 | -1 | nt | nt
Cc1cc(=O)n2nc(N3CCCC3C(=O)Nc3cccc(Cl)c3C)sc2n1 (stereo not given) | 30* | 4 | 6 | 28 | -2 | 13 | 92* | 103*
CCOC(=O)CN1C(=O)S/C(=C/c2ccc(N3CCCCC3)o2)C1=O | + | 113 | -2 | nt | 51 | 160 | 180* | 167*
SMILES | TPT1 inh | CSN inh | ATG4B inh | Rpn11 inh | SENP1 FRET inh | HNF4A DNA FP | caTPT1 confirm | RNase T1 inh
Cc1cccc(C)c1N1C(=O)c2ccccc2NC(=O)C1C(=O)NCc1ccco1 (stereo not given) | nt | -4 | nt | nt | 0 | 3 | nt | nt
COc1ccc(/C=N/Nc2ccc([N+](=O)[O-])cc2)cc1O | 82* | 33 | -9 | nt | -21 | 44* | 98* | 106*
CCC(=O)N1CCc2cc(Br)cc(S(=O)(=O)N3CCCCC3CC)c21 (stereo not given) | -6 | 4 | 6 | -8 | 0 | 1 | nt | nt
Cc1ccccc1C(=O)N1CCC[C@H]1C(=O)N1CCC[C@H]1C(=O)NCc1ccccn1 | nt | 2 | nt | nt | 2 | 0 | nt | nt
CC(=O)N(\C=C/C=C/C=C1\Sc2ccccc2C1=O)c1ccccc1 | 58* | 1 | 17 | 18 | 16 | 49* | 84* | 94*
CN(CC(=O)NCC1CCCCC1)CC(=O)Nc1ccccc1Br | nt | -6 | -1 | -3 | 3 | 4 | nt | nt
Cc1cc(C)c2cc3c(N)c(C(=O)N4CCc5ccccc5C4)sc3nc2c1 | 26* | 5 | 26 | 35 | 7 | 9 | 21 | 37*
COc1cccc(CNc2ccc(N3CCCCC3)cc2)c1OC | -2 | -7 | 15 | -4 | 7 | 1 | nt | nt
Cc1cc(/C=C2\NC(=S)N(C)C2=O)ccc1N1CCCC1 | 137* | 115 | 8 | nt | -29 | 154 | 128* | 122*
O=C(Nc1cccc(F)c1)Nc1ccnn1C1CCN(C(=O)c2cscn2)CC1 | 1 | 4 | 19 | 1 | -1 | 0 | nt | nt
CCOc1ccc(-n2ccnc2SCC(=O)Nc2cc(C)on2)cc1 | 119* | 8 | -11 | 0 | -1 | 3 | 7 | 10
CCCc1cc2c(=O)n(NC(=O)c3nn(C)cc3[N+](=O)[O-])c(C)nc2s1 | 57* | -2 | 34 | -1 | 0 | 1 | 4 | 5
O=C(COC(=O)CCN1C(=O)/C(=C\C=C\c2ccccc2)SC1=S)Nc1cc(F)ccc1F | 28* | 8 | 24 | nt | -4 | 22 | 33* | 42*
CCCN1C(=O)/C(=C/c2ccc(N3CCOCC3)cc2)NC1=S | 138* | 78 | -2 | nt | -37 | 90* | 143* | 139*
